Assay [1] concerns the target Integrin alpha-4/beta-1 (Homo sapiens) (UniProt P05556+P13612). As to the kind of experiment: In vitro inhibition of Jurkat cell (alpha4-beta1) cell adhesion to vascular cell adhesion molecule-1. The assay is classed as functional, cell-based. The procedure, abridged: (§1)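 Jurkat cells (α4β1+, α4β7−) are Hoechst H33342-labelled (6 µg/mL), then preincubated with compound 10 min at 37 °C at 8 × 10^5 cells/mL. Adhesion runs 30 min at 37 °C to VCAM-IgG (293T transfectant supernatant) captured on donkey anti-human IgG, in RPMI/1% BSA/1 mM Ca2+, Mg2+. Unbound cells are spun off inverted (50 g, 10 min); adhesion is read by fluorescence; IC50 from curves.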

Assay [2] in a line: In vitro inhibition of 38-beta7 (alpha4-beta7) cell adhesion to mucosal addressin cell adhesion molecule-1. The assay is classed as functional. In short, it runs like this:
(§2)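 38C13β7 lymphoma cells (α4β7+) labelled with H33342 dye (6 µg/mL), 8 × 10^5 cells/mL in adhesion buffer (Click's RPMI, 1% BSA, 1.0 mM Ca2+/Mg2+). Cells are preincubated with compound 10 min at 37 °C, then adhere 30 min at 37 °C to plates carrying anti-human-IgG-captured MAdCAM-1-IgG from 293T supernatant. Nonadherent cells are removed by inverse centrifugation (50 g, 10 min); readout is fluorimetry; IC50 from curves.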

Another assay deals with T1, Integrin beta-7 (Homo sapiens, UniProt P13612+P26010).
T1 sequence (P26010 whole entry): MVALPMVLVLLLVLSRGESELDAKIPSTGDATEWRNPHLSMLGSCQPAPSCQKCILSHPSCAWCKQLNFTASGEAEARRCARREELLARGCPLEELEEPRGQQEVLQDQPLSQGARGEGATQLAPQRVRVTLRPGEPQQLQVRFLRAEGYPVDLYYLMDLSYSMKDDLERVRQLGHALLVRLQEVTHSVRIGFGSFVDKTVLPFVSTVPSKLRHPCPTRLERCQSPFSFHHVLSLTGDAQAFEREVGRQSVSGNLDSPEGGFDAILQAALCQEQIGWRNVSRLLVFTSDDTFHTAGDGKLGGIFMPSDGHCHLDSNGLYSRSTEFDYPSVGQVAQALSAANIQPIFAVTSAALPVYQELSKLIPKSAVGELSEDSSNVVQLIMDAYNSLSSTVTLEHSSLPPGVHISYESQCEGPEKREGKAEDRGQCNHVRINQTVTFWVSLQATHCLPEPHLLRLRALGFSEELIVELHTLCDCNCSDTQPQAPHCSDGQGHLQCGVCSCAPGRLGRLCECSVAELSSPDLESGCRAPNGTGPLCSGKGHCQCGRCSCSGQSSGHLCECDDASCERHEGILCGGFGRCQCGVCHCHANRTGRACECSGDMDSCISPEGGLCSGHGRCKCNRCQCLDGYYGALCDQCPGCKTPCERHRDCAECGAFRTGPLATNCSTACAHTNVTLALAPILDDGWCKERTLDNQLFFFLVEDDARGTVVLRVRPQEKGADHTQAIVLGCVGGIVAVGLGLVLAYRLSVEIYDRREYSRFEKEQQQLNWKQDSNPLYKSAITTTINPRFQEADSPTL
In words: Inhibition of alpha4-beta7 interaction to mucosal addressin cell adhesion molecule-1 (MAdCAM-1) was determined. The assay is classed as functional. The procedure, abridged:
as §2

Another assay has as its target Integrin beta-1 (Homo sapiens, UniProt P05556). As to the kind of experiment: Inhibition of alpha4-beta1 interaction to vascular cell adhesion molecule-1 (VCAM-1) was determined. The class given is functional. In short, it runs like this:
as §1

Sequence of Integrin beta-1 (P05556 whole entry): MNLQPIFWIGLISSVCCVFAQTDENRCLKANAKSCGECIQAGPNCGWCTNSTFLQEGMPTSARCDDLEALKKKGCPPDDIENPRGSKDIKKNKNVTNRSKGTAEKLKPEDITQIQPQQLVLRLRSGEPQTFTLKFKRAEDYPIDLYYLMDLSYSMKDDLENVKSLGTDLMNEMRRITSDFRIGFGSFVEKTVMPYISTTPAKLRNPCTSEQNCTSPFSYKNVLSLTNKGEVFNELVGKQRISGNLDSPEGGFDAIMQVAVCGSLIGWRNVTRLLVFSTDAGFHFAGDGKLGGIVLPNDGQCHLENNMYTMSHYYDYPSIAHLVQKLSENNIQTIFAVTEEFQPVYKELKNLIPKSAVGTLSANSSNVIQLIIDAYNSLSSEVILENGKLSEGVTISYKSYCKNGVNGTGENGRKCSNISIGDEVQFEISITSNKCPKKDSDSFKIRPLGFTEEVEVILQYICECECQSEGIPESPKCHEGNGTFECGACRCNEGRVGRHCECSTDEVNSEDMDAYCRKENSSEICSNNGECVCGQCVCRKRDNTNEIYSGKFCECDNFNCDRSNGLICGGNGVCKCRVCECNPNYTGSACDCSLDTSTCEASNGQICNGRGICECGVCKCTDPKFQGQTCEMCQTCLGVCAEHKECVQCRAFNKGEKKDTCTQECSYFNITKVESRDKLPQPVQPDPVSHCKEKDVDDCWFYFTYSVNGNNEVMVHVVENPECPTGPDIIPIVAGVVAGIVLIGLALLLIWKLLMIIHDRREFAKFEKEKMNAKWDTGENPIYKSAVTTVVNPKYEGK

On to `COC1C(COCC(C)C)O[C@@H](OCC(=O)O)[C@H](OCc2ccccc2)[C@H]1OC` (stereo not given in full), for which the Adhesion in assay [1] and in assay [2] was 100% in each case. Regarding `COC12CCCC[C@]1(OC)O[C@H]1C(O2)C(COC(C)C)O[C@@H](OCC(=O)O)[C@@H]1OCc1ccccc1` (stereo in doubt; form 2) [listing 1 of 2 here], the Adhesion in assay [2] was determined as 76%.

Take `COC1C(COC(C)C)O[C@@H](OCC(=O)O)C(OCc2ccccc2)[C@H]1OC` (stereo not given in full): the Adhesion stood at 86% in assay [1] and 100% in assay [2]. Regarding `COC12CCCC[C@]1(OC)O[C@H]1C(O2)C(COC(C)C)O[C@@H](OCC(=O)O)[C@@H]1OCc1ccccc1` (stereo in doubt; form 2) [listing 2 of 2 here], the Adhesion in assay [1] came out at 100%.

On to `COC1C(COC(C)C)O[C@@H](OCC(=O)O)C(OCCO)[C@H]1OC` (stereo not given in full), for which the Adhesion in assay [1] and in assay [2] was 100% in each case.

Consider `CO[C@@]12O[C@H]3[C@H](O[C@@]1(OC)c1ccccc1-c1ccccc12)[C@@H](COCC(C)C)OC(OCC(=O)O)[C@H]3OCCO` (stereo not given in full), for which the Adhesion in assay [1] is 81%; in assay [2], 76%. `CO[C@]12CCCC[C@@]1(OC)OC1[C@H](COCC(C)C)O[C@@H](OCC(=O)O)[C@H](OCc3ccccc3)[C@H]1O2` (stereo in doubt; form 2) [listing 1 of 2 here] returned an Adhesion in assay [1] of 77%.

`CC[C@H](C)[C@@H]1NC(=O)[C@@H](CCC(N)=O)NC(=O)[C@H](N)CSSC[C@H](C(=O)O)NC(=O)[C@H]2CCCN2C(=O)[C@H](CO)NC(=O)[C@@H](CC(=O)O)NC1=O` gave an Adhesion in assay [1] of 52%. The IC50 is the concentration at which inhibition is half-maximal. Low values mean higher potency, high ones lower potency. For `CO[C@]12CCCC[C@@]1(OC)OC1[C@H](COCC(C)C)O[C@@H](OCC(=O)O)[C@H](OCc3ccccc3)[C@H]1O2` (stereo in doubt; form 2) [listing 2 of 2 here], the concentration for half-maximal inhibition (IC50) at Integrin beta-7 worked out at 420 µM. Also, the Adhesion in assay [2] came out at 15%. `COC1C(COCC(C)C)O[C@@H](OCC(=O)O)C(OCc2ccccc2)[C@H]1OC` (stereo not given in full): the Adhesion was 86% in assay [1] and 100% in assay [2].

As to `CO[C@@]12O[C@@H]3[C@H](OCCO)[C@H](OCC(=O)O)O[C@H](COCC(C)C)[C@H]3O[C@@]1(OC)c1ccccc1-c1ccccc12`, the Adhesion worked out at 82% in assay [1] and 80% in assay [2]. In the case of `CC(C)C[C@H](NC(=O)c1cc2ccccc2cn1)C(=O)N[C@@H](CC(=O)O)C(=O)N[C@H](C(N)=O)[C@@H](C)O`, the IC50 against Integrin beta-7 came out at 280 µM. The Adhesion in assay [1] and in assay [2] was 10% throughout. Regarding `COC1C(CC(C)C)O[C@@H](OCC(=O)O)[C@H](OCc2ccccc2)[C@H]1OC` (stereo not given in full), the Adhesion in assay [1] and in assay [2] was 100% throughout. For `COC12CCCC[C@]1(OC)O[C@H]1C(O2)C(COC(C)C)O[C@@H](OCC(=O)O)[C@@H]1OCc1ccccc1` (stereo in doubt; form 1) [listing 1 of 2 here], the Adhesion in assay [2] is reported as 100%.

Consider `COC1C(COCC(C)C)O[C@@H](OCC(=O)O)[C@H](OCCO)[C@H]1OC` (stereo not given in full), for which the Adhesion in assay [1] and in assay [2] was 100% throughout. `CC[C@H](C)[C@@H]1NC(=O)[C@H](CCC(N)=O)NC(=O)[C@@H](N)CSSC[C@@H](C(=O)O)NC(=O)[C@@H]2CCCN2C(=O)[C@H](CO)NC(=O)[C@H](CC(=O)O)NC1=O` returned an IC50 against Integrin beta-1 of 1440 µM. For the compound `COC1C(CCC(C)C)O[C@@H](OCC(=O)O)[C@H](OCc2ccccc2)[C@H]1OC` (stereo not given in full), the Adhesion in assay [1] turned out to be 97%; in assay [2], 100%. `COC1C(CCC(C)C)O[C@@H](OCC(=O)O)C(OCc2ccccc2)[C@H]1OC` (stereo not given in full): the Adhesion in assay [1] and in assay [2] was 100% each time. As to `COC1C(COC(C)C)O[C@@H](OCC(=O)O)[C@H](OCCO)[C@H]1OC` (stereo not given in full), the Adhesion is 98% in assay [1] and 100% in assay [2]. As to `COC1C(COC(C)C)O[C@@H](OCC(=O)O)[C@H](OCc2ccccc2)[C@H]1OC` (stereo not given in full), the Adhesion in assay [1] came out at 92%; in assay [2], 100%. Take `CO[C@]12CCCC[C@@]1(OC)OC1[C@H](COCC(C)C)O[C@@H](OCC(=O)O)[C@H](OCc3ccccc3)[C@H]1O2` (stereo in doubt; form 1) [listing 1 of 2 here]: the Adhesion in assay [1] worked out at 89%. Regarding `COC1C(CC(C)C)O[C@@H](OCC(=O)O)C(OCc2ccccc2)[C@H]1OC` (stereo not given in full), the Adhesion in assay [1] and in assay [2] was 100% throughout. Consider `CO[C@]12CCCC[C@@]1(OC)OC1[C@H](COCC(C)C)O[C@@H](OCC(=O)O)[C@H](OCc3ccccc3)[C@H]1O2` (stereo in doubt; form 1) [listing 2 of 2 here], for which the Adhesion in assay [2] was determined as 90%. With `COC12CCCC[C@]1(OC)O[C@H]1C(O2)C(COC(C)C)O[C@@H](OCC(=O)O)[C@@H]1OCc1ccccc1` (stereo in doubt; form 1) [listing 2 of 2 here], the Adhesion in assay [1] was found to be 100%.

For the origin of these results see ChEMBL document CHEMBL1146598, “Synthesis and structure-activity relationship of mannose-based peptidomimetics selectively blocking integrin alpha4beta7 binding to mucosal addressin cell adhesion molecule-1” (J Med Chem, 2003).
